M18AAP inhibitor: PfM18AAP inhibitors, malaria aminopeptidase, primary screen, biochemical, QFRET, recombinant enzyme | H-Glu-NHMec fluorogenic cleavage | inhibition, % at 7.35 µM | 290,000 compounds, 1.2% hits | AID 1822, 2009;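 active means inhibition above the campaign mean inhibition over all tested compounds plus 3 SD, cut at about 28% in these data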;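 further: 0% = plate median of test compound wells and 100% = 2 mM ZnCl2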
PfG6PD inh: PfG6PD enzyme inhibitors, primary screen, biochemical, fluorescence intensity, uHTS; glucose-6-phosphate dehydrogenase-6-phosphogluconolactonase (Plasmodium falciparum 3D7); PfGluPho enzyme, NADPH resazurin-diaphorase fluorescence; inhibition, % at 20 µM; 350,000 compounds, 0.78% hits; AID 504690, 2011;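 active means inhibition reaching at least a set limit at 20 µM in the primary screen, cut at about 59% in these data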;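 further: 0% = DMSO wells with substrate and 100% = DMSO wells lacking glucose-6-phosphate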
Neddyl block: inhibitors of cullin neddylation, primary screen, biochemical, TR-FRET, uHTS, NAE and Ubc12. inhibition, % at 25 µM. 360,000 compounds, 0.58% hits. AID 651699, 2012; in the data active means inhibition above about 36%
Target sequence (P61081 whole entry, looked up): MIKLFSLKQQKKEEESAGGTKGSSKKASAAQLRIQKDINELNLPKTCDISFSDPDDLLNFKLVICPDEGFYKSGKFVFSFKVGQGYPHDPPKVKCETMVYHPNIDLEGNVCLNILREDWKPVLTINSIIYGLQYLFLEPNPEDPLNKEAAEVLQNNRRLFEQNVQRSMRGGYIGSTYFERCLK
Target sequence (Q13564 whole entry, looked up): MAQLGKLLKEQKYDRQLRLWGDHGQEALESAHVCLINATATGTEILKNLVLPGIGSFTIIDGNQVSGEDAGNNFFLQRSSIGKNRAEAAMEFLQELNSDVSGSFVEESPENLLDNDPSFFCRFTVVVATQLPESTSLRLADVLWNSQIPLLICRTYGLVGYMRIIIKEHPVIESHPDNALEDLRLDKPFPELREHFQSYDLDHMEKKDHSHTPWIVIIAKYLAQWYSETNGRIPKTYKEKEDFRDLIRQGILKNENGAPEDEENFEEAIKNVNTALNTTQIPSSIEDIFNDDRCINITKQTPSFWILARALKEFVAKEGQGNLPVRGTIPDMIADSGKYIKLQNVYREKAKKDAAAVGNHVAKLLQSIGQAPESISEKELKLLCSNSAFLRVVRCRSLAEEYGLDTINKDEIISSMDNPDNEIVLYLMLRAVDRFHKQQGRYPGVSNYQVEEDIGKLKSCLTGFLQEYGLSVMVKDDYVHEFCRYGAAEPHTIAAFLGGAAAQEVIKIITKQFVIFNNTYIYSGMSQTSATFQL
HKDC1 inhibitor: HKDC1 hexokinase inhibitors, primary screen, biochemical, fluorescence, uHTS; recombinant HKDC1, G6PDH/diaphorase resazurin coupled fluorescence; Q2TB90; AID 493160, 2011; inhibition, % at 20 µM; 340,000 compounds, 0.16% hits;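 active means inhibition above about 35% when tested at 20 µM, limit read from the data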;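 further: plate controls were DMSO wells with enzyme for no effect and DMSO wells lacking enzyme for full effect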
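Test system: HK5 enzyme. Quantity: 5 µg/mL HK5 final. Reagent: glucose and ATP substrates. Schedule: 90 min reaction incubation at room temperature, dark. Technique: resazurin-to-resorufin fluorescence via G6PDH and diaphorase coupling, 525/613 nm. Control set: DMSO wells with and without enzyme mix.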
Neddyl inh conf: blockade of NEDD8 conjugation to cullin – biochemical, TR-FRET, single concentration, confirmation. shares compounds with Neddyl block. TR-FRET cullin neddylation biochemical assay. calls only at 25 µM. 1,800 compounds, 13% hits; in the data active means inhibition above about 40%;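 further: neddylation substrate is the cullin 1 ring ligase complex with SKP2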
* = called active by the depositor; i = inactive; · = no result given; + = active, no number; ! = not confirmed by another sample. An excerpt weighted towards active compounds, which were near 2.2% of everything screened.

SMILES	M18AAP inhibitor	PfG6PD inh	Neddyl block	HKDC1 inhibitor	Neddyl inh conf
COCCN1C(=O)CCC1(C)c1nnnn1-c1ccc2ccccc2c1 (stereo not given)	·	·	0.6	·	·
O=C(O)c1ccc(/C=C2/SC(=S)N(Cc3ccccc3)C2=O)cc1	-9.8	-15.2	4.9	5.7	·
N#C/C(=C\c1c(Cl)cccc1Cl)c1nc2ccccc2[nH]1	-0.9	1.7	46.0*	0.4	+
Cc1ccc(/C=N/NC(=O)c2cccc(S(=O)(=O)Nc3cccc(Cl)c3)c2)o1	-4.7	-11.3	43.4*	-12.6	i
NC(=S)NN=Cc1ccc(-c2ccc(S(=O)(=O)Nc3ncccn3)cc2)o1	·	25.2	27.6	9.7	·
O=C(CSc1cccc2cccnc12)Nc1cc(C(=O)O)cc(C(=O)O)c1	0.2	1.1	48.6*	5.8	+
CC(OC(=O)CNC(=O)c1ccc(Cl)c(Cl)c1)C(=O)N1CCOCC1 (stereo not given)	·	-0.1	5.1	-9.2	·
CCN(CC)c1ccc(S(=O)(=O)N2CCOCC2)cc1NC(=O)COC(=O)/C=C/c1ccc(O)c(OC)c1	·	19.5	31.9*	10.1	i
CCOc1c(C)cc(-c2ncccc2O)cc1C	9.2	10.4	45.2*!	-10.6	i
COc1ccc(S(=O)(=O)N(C)CC(=O)NCCN2CCOCC2)cc1C	-8.2	6.7	3.6	-1.6	·
CCN(CC)CCCN(Cc1cc2cc3c(cc2[nH]c1=O)OCO3)C(=S)NCc1ccco1	3.4	-4.2	41.3*	-0.8	i
O=C(CCO)c1ccc(O)cc1	56.1*	-0.8	-0.9	7.0	·
CN(Cc1ccccc1)C(=O)c1[nH]cnc1C(=O)Nc1ccon1	·	10.4	-2.7	6.0	·
O=S(=O)(Nc1ccc(NS(=O)(=O)c2ccccc2)c(Cl)c1)c1ccccc1	·	-25.9	10.0	4.7	·
COc1ccccc1-c1nc(C#N)c(N2CCN(Cc3ccccc3)CC2)o1	-0.2	3.9	45.6*	3.1	·
Cc1ccc(C(=O)NC(=S)N2CCCCCC2)cc1	·	14.8	-10.1	0.3	·
O=C1CCC(C(=O)N2CCCC(C(=O)c3ccc4c5c(cccc35)CC4)C2)=NN1 (stereo not given)	5.8	-9.2	43.0*	-11.2	+
CCc1ccc(-n2c(Cc3ccccc3)n[nH]c2=S)cc1	10.1	37.9	3.6	-4.5	·
CN(C)c1ccc(-c2[nH][nH]c(=O)c2NC(=O)c2ccc3ccccc3n2)cc1	·	·	36.9	·	·
COc1ccc(S(=O)(=O)N2CCCCCC2)cc1NC(=O)CN1C(=O)CNC1=O	·	-0.6	0.4	-3.4	·
O=C(NCc1ccccn1)C(=O)Nc1cc2c3c(c1)CC(=O)N3CCC2	·	12.2	6.5	-4.2	·
CCOc1cc(Br)c(C(C)NC(=O)c2cccnc2)cc1OCC (stereo not given)	·	2.7	5.6	-0.4	·
C=CCCC(=O)NC1CCCc2c1cnn2-c1ccccc1F (stereo not given)	1.8	3.6	2.3	-6.9	·
Cc1nc2ccc(-c3nc4ccccc4[nH]3)cc2[nH]1	-7.5	22.0	46.7*	-0.9	i
c1cnc2cc(-c3ccsc3)ncc2c1	·	7.3	44.5*	5.2	+
SMILES	M18AAP inhibitor	PfG6PD inh	Neddyl block	HKDC1 inhibitor	Neddyl inh conf
CC(C)(C)NC(=O)C(c1ccccc1)n1c(=O)c(-c2ccccc2)nc2ccccc21 (stereo not given)	·	·	42.6*	·	i
O=C(c1ccc2c(c1)OCO2)N(c1ccc(Br)cc1)C1C=CS(=O)(=O)C1 (stereo not given)	-1.4	-4.6	-7.0	-11.0	·
CN(C)c1ccc(-c2[nH][nH]c(=O)c2NC(=O)c2ccccn2)cc1	·	·	45.5*	·	i
CCCOC(=O)C1=C(C)N(C)C(=O)NC1c1cc2c(cc1[N+](=O)[O-])OCO2 (stereo not given)	8.8	43.0	42.5*	-4.5	i
COc1cc(NC(=O)CSc2nc3ccccc3n2-c2ccccc2)c(C)cc1[N+](=O)[O-]	-0.1	-3.2	43.4*	20.0	i
COc1cccc(-c2cc(C(=O)NCC3CCCO3)c3cc(C)cc(C)c3n2)c1 (stereo not given)	0.5	14.9	27.4	3.5	·
Cc1onc(-c2ccccc2)c1NC(=O)OC(C)c1cccnc1 (stereo not given)	·	3.4	1.3	·	·
Cc1c(NC(=O)C(C)Oc2cccc(F)c2)c(=O)n(-c2ccccc2)n1C (stereo not given)	·	-12.6	1.4	-0.5	·
CCSC1=C(C#N)C(c2ccc(C)o2)CC(=O)N1 (stereo not given)	0.6	-12.9	39.6*	0.0	i
CCN(CC)CCn1c2ccccc2c2n[nH]c(=S)nc21	22.3	63.7*	-19.4	0.8	·
COc1cccc(/C=C/C(=O)OCC(=O)N2CCN(S(=O)(=O)c3ccc(Cl)cc3)CC2)c1	-9.7	-6.8	41.1*	-8.2	i
COc1cc(-c2cc3nc(C)c(C)c(=O)n3[nH]2)cc(OC)c1OC	-6.3	4.6	41.8*	-7.0	i
CCN(CC)S(=O)(=O)c1ccc2[nH]c(=O)cc(C(=O)NCC3CCCO3)c2c1 (stereo not given)	·	-0.5	7.9	-3.1	·
COc1ccc2cc3cc(C(=O)N4CCCC(C)C4)oc3nc2c1 (stereo not given)	1.1	16.0	45.0*	5.8	i
CN(C)c1ccc(/C=N/NC(=O)Cn2nnc3ccccc32)cc1	9.9	-1.4	40.3*	-3.0	i
CCc1ccc(N(CC(=O)N2CCCC2)S(C)(=O)=O)cc1	·	-8.1	1.6	·	·

Screening data from PubChem.
